≈ marks a conversion by molar mass, not a printed value.
Assays:
[1] = target: T1, Kinesin-like protein KIF11 (Homo sapiens, UniProt P52732); assay: Inhibition of KSP by ATPase assay
T1 sequence (P52732 whole entry): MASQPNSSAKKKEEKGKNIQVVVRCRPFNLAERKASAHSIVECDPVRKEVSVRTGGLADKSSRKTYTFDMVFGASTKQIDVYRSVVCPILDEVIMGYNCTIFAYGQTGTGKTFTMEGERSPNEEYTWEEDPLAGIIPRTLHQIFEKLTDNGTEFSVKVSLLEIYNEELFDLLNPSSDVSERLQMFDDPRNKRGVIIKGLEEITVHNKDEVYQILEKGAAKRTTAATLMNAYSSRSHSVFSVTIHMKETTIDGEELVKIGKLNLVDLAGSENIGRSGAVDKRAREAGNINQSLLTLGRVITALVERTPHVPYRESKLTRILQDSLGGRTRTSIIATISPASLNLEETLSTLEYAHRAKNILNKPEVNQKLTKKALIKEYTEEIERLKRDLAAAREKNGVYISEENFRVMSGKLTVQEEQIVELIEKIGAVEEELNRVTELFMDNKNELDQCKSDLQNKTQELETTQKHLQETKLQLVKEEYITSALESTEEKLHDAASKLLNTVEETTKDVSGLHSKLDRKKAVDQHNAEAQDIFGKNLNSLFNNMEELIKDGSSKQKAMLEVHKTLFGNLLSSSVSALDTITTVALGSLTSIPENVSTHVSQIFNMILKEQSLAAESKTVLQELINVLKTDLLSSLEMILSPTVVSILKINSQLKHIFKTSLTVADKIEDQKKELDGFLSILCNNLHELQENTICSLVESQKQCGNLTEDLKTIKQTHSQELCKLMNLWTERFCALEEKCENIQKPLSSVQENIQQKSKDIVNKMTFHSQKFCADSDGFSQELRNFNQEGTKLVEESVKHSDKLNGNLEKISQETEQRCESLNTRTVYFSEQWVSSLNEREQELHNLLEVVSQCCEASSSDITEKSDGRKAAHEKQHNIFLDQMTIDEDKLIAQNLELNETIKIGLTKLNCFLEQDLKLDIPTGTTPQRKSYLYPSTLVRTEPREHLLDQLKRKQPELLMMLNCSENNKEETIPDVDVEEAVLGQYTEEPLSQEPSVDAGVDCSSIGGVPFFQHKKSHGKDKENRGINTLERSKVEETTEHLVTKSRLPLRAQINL

[2] = Volume of distribution in mongrel dog at 0.25 mg/kg, iv; assay type: ADME, organism-based, Canis lupus familiaris; parameters: dose 0.25 mg/kg, route intravenous; conditions: in vivo, read-out: Vdss
How it was run: (§1)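 Single iv dose of 0.25 mpk given to two mongrel dogs, one male and one female.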

[3] = Solubility in citrate at pH 6.5; assay type: physicochemical
How it was run: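 Crystalline solid; solubility determined in pH 6.5 citrate buffer.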

[4] = test system: A2780; assay: Mitotic arrest in human A2780 cells; assay type: functional, cell-based
[5] = Half life in mongrel dog at 0.25 mg/kg, iv; assay type: ADME, organism-based, Canis lupus familiaris; parameters: dose 0.25 mg/kg, route intravenous; conditions: in vivo; how it was run: as §1
[6] = Partition coefficient, log P of the compound; assay type: physicochemical; conditions: octanol/water
[7] = Clearance in mongrel dog at 0.25 mg/kg, iv; assay type: ADME, organism-based, Canis lupus familiaris; parameters: dose 0.25 mg/kg, route intravenous; conditions: in vivo; how it was run: as §1
[8] = Aqueous solubility at pH 10.3; assay type: physicochemical; conditions: aqueous medium
How it was run: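 Solubility of crystalline material measured in water; final pH of the solution was 10.3.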

[9] = Solubility in citrate at pH 4.0; assay type: physicochemical
How it was run: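 Solubility of crystalline solid determined in citrate buffer at pH 4.0.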

[10] = target: Voltage-gated inwardly rectifying potassium channel KCNH2 (Homo sapiens, UniProt Q12809); assay: Inhibition of hERG expressed in HEK cells by radioligand binding assay; assay type: toxicity, cell-based, HEK293
Chain of Voltage-gated inwardly rectifying potassium channel KCNH2 (Q12809 whole entry): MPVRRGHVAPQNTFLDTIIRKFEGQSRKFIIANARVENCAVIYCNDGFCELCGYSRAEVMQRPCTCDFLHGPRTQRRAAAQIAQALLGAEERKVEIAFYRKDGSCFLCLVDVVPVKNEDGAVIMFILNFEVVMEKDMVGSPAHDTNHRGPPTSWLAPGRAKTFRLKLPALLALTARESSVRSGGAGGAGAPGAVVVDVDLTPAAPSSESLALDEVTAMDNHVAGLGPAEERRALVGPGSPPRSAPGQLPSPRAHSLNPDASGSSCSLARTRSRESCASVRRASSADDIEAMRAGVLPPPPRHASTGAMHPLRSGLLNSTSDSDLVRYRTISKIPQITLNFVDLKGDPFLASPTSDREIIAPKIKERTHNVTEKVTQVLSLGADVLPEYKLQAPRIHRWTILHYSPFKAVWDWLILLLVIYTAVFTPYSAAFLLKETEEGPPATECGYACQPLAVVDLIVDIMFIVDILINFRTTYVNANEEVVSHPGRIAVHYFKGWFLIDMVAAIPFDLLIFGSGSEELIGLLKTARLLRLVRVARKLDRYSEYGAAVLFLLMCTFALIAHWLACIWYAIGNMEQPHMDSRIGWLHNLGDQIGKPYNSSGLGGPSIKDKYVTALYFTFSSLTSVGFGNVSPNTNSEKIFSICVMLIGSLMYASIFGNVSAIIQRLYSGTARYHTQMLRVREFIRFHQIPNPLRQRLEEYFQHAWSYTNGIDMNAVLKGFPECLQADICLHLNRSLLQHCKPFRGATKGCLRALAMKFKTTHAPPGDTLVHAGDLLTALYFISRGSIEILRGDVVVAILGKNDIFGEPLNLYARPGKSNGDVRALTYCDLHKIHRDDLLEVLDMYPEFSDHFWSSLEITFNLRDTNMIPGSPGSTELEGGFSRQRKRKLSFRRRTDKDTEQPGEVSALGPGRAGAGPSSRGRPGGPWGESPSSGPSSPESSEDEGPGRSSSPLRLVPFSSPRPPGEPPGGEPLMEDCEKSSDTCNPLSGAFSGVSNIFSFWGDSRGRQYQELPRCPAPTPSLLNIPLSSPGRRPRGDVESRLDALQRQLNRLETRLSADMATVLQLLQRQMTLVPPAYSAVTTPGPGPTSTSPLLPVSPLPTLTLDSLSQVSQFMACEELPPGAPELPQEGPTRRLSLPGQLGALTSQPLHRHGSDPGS

IC50 [1] [nM] | SMILES | also measured
8 | CN(C)C(=O)N1N=C(c2cc(F)ccc2F)CC1(CCCN)c1ccccc1 (stereo unspecified) | –
55 | NCCCC1(c2ccccc2)CC(c2cc(F)ccc2F)=NN1C(=O)N1CCC1 (stereo unspecified) | –
122 | NCCCC1(c2ccccc2)CC(c2cc(F)ccc2F)=NN1C(=O)N1CCOCC1 (stereo unspecified) | –
390 | CCNC(=O)N1N=C(c2cc(F)ccc2F)CC1(CCN)c1ccccc1 (stereo unspecified) | –
1.9 | CN(C)C(=O)N1N=C(c2cc(F)ccc2F)C[C@@]1(CCCN)c1ccccc1 | Vd [2]: 14 L/kg; EC50 [4]: 5.2 nM; solubility [8]: 1700 µg/mL (≈ 4.4 mM); half-life [5]: 14.7 h; solubility [9]: > 12000 µg/mL; IC50 [10]: 19300 nM; logP [6]: 1.2; clearance [7]: 14.5 mL/min/kg
745 | CCNC(=O)N1N=C(c2cc(F)ccc2F)CC1(CCCO)c1ccccc1 (stereo unspecified) | –
697 | CCNC(=O)N1N=C(c2cc(F)ccc2F)CC1(CCCCO)c1ccccc1 (stereo unspecified) | –
67 | CCNC(=O)N1N=C(c2cc(F)ccc2F)CC1(CCCCN)c1ccccc1 (stereo unspecified) | –
606 | CCNC(=O)N1N=C(c2cc(F)ccc2F)CC1(CCO)c1ccccc1 (stereo unspecified) | –
26 | NCCCC1(c2ccccc2)CC(c2cc(F)ccc2F)=NN1C(=O)N1CCCC1 (stereo unspecified) | –
85 | NCCCC1(c2ccccc2)CC(c2cc(F)ccc2F)=NN1C(=O)N1CCCCC1 (stereo unspecified) | –

Further lines, the compound ahead of its results:

SMILES | IC50 [1] [nM] | also measured
CNC(=O)N1N=C(c2cc(F)ccc2F)CC1(CO)c1ccccc1 (stereo unspecified) | 903 | –
CC(=O)N1N=C(c2cc(F)ccc2F)C[C@H]1c1cccc(O)c1 | 24.7 | Vd [2]: 1.6 L/kg; solubility [3]: 29 µg/mL (≈ 0.0917 mM); EC50 [4]: 24.8 nM; half-life [5]: 1 h; logP [6]: 3.1; clearance [7]: 22.1 mL/min/kg
CCNC(=O)N1N=C(c2cc(F)ccc2F)CC1(CCCCNC(=O)c1ncc[nH]1)c1ccccc1 (stereo unspecified) | 552 | –
CCNC(=O)N1N=C(c2cc(F)ccc2F)CC1(CCCCNCc1ccccc1)c1ccccc1 (stereo unspecified) | 100 | –
CCNC(=O)N1N=C(c2cc(F)ccc2F)CC1(CCCCNC(=O)c1ccccn1)c1ccccc1 (stereo unspecified) | 391 | –
CCNC(=O)N1N=C(c2cc(F)ccc2F)CC1(CCCCNC(=O)c1ccccc1)c1ccccc1 (stereo unspecified) | 892 | –
CCNC(=O)N1N=C(c2cc(F)ccc2F)CC1(CCCCN1CC2C=CC1C2)c1ccccc1 (stereo unspecified) | 119 | –
CCNC(=O)N1N=C(c2cc(F)ccc2F)CC1(CCCC[N+](C)(C)[O-])c1ccccc1 (stereo unspecified) | 585 | –
CCNC(=O)N1N=C(c2cc(F)ccc2F)CC1(CCCCN(C)C)c1ccccc1 (stereo unspecified) | 103 | –
CNC(=O)N1N=C(c2cc(F)ccc2F)CC1(C)c1ccccc1 (stereo unspecified) | 284 | –
CCNC(=O)N1N=C(c2cc(F)ccc2F)CC1(CCCCNC(=O)c1cnc[nH]1)c1ccccc1 (stereo unspecified) | 686 | –

Reference: ChEMBL document CHEMBL1147831, “Kinesin spindle protein (KSP) inhibitors. Part 4: Structure-based design of 5-alkylamino-3,5-diaryl-4,5-dihydropyrazoles as potent, water-soluble inhibitors of the mitotic kinesin KSP” (Bioorg Med Chem Lett, 2006)
